High-throughput results (PubChem BioAssay)
H9c2 TAG inh: reduces triacylglycerol accumulation in H9c2 cells. Nile Red lipid (TAG) fluorescence; cells loaded with 200 µM oleic acid. inhibition, % at 12.5 µM. hit rate 0.66% among 230,000. AID 651582;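 active = pattern-corrected inhibition of lipid staining of at least 50% with the nuclear-stain viability signal not falling by more than 50%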;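 note: 0% = DMSO wells and 100% = triacsin C control wells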
Arrestin-AP2 inh: inhibitors of human beta-arrestin and AP2 interaction. FITC-arrestin peptide / GST-AP2 beads, flow cytometry; AP2 beta2 appendage carries R879A mutation. inhibition, % at 10 µM. hit rate 0.31% among 340,000. AID 504490;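 active = inhibition above a set limit, near 3 SD of compounds lacking own fluorescence, cut at about 54% in these data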;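 note: plate controls were DMSO wells for no effect and 5 µM unlabelled arrestin peptide for full effect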
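Test system: GST-tagged AP2 beta2-adaptin appendage (R879A) on 4 µm glutathione beads; also added: fluorescein-tagged arrestin peptide at 50 nM final; timing: 12 min plus 1 h, RT; signal: flow cytometry, FL1 (488/535 nm); read-out: percent drop in bead-associated FITC signal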
NTR1 agonist: activates human neurotensin receptor 1. P30989. AID 493036. NTR1-U2OS beta-arrestin-GFP spot imaging, agonist mode. activation, % at 20 µM. hit rate 0.17% among 330,000;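 active = activation at or above 40% of the spot to cytoplasm intensity ratio, with at least 20 cells analyzed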;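 note: 0% = DMSO without peptide and 100% = 100 nM NTR1 peptide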
GRK2 inh: blocks RNA aptamer binding to human GRK2. inhibition of aptamer binding, % at 10 µM. hit rate 0.59% among 330,000. bead flow cytometry, FAM-aptamer displacement from GRK2;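 active = inhibition of aptamer binding above 40%, roughly 3 SD of noise, on plates passing a quality check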;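 note: median bead fluorescence of bound FAM aptamer so fluorescent compounds give negative values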
B2AR ag: agonists of human beta-2 adrenergic receptor inducing internalization. hit rate 0.43% among 340,000. Am2.2-beta2AR cells, FAP receptor internalization, flow cytometry. AID 504454. response, % (no concentration beside the values). P07550;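 active = response above a set limit, near 3 SD of response in nonfluorescent compounds, cut at about 42% in these data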
Target sequence (P07550 whole entry, looked up): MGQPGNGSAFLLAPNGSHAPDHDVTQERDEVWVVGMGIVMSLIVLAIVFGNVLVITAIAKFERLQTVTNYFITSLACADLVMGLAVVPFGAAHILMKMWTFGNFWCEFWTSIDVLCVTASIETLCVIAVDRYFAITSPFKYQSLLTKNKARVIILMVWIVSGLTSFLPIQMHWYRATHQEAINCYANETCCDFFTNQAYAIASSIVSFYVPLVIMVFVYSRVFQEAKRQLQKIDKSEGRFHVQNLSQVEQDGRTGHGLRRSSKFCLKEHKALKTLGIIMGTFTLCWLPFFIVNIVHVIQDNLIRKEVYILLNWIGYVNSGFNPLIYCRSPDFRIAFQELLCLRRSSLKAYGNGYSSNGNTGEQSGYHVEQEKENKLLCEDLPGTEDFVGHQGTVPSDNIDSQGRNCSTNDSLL
Lipid droplet: hepatic lipid droplet formation modulation | hit rate 0.4% among 240,000 | inhibition, % at 6.5 µM | AML12 mouse hepatocytes, oleate lipid droplets, BODIPY imaging;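 active = lipid droplet intensity inhibited by at least 50%, with more than 500 cells counted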
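Technique: fluorescence imaging, 20x objective, two fields per well / Assay system: AML12 hepatocytes (mouse) / Measure: % inhibition of lipid droplet signal / Doses: 6.5 µM single-point dosing / Incubation: overnight exposure / Reagent: 100 µM oleic acid challenge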
NTR1 ag conf: confirmation of agonists of human NTR1; activation, % at 20 µM; hit rate 38% among 480; shares compounds with NTR1 agonist; NTR1-U2OS beta-arrestin-GFP translocation imaging;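 active = mean activation at 20 µM of at least 40%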;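 note: 0% = DMSO without peptide and 100% = 100 nM NTR1 peptide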
Starred values were filed as active, the others as inactive; . = no result shown. Shown are actives, neighbours in structure and some others; about 2% of the full set was active somewhere.

SMILES | H9c2 TAG inh | Arrestin-AP2 inh | NTR1 agonist | GRK2 inh | B2AR ag | Lipid droplet | NTR1 ag conf
CCCCCc1cc(=O)oc2c(C(CCN3CCCC3)c3ccc(N(C)C)cc3)c(OC)cc(OC)c12 (configuration not stated) | 68.3* | 6.7 | 52.8* | 0.0 | 35.1 | 33.2 | 38.1
Cc1cc(Br)c2c(c1)/C(=C/C(=O)c1cccs1)C(=O)N2 | -12.7 | -13.8 | 62.6* | 2.0 | 3.0 | 0.9 | 41.4*
Cc1nn(-c2ccccc2)c2c1C(c1ccc(O)c(O)c1)N1C(=N2)C(Nc2ccccc2)=Nc2ccccc21 (configuration not stated) | 13.1 | 14.8 | 19.4 | 9.0 | -6.1 | . | .
COc1ccc(N2CCN(c3nc(NCCc4ccc(OC)c(OC)c4)nc(OC)n3)CC2)cc1 | . | 3.1 | 43.6* | 1.0 | 2.3 | -15.2 | 32.1
c1ccc(Oc2nc(N3CCOCC3)nc(N3CCOCC3)n2)cc1 | . | 5.0 | 0.0 | 20.0 | -2.5 | -1.5 | .
Cn1c(N)c(C(=O)CN2CCN(S(=O)(=O)c3ccccc3C#N)CC2)c(=O)n(C)c1=O | -0.7 | . | . | . | . | . | .
CCn1c(=O)c(C(=O)NNC(=O)c2ccc(Cl)cc2Cl)c(O)c2ccccc21 | . | -4.0 | 9.3 | 1.0 | -3.3 | -3.2 | .
CO/N=C(\c1nonc1N)N1CCN(c2ccc(Cl)cc2[N+](=O)[O-])CC1 | 23.3 | 9.0 | 57.6* | 0.0 | -12.6 | . | 36.1
Nc1cc([N+](=O)[O-])ccc1N1C(=O)CCCC1=O | . | 0.6 | -0.9 | 6.0 | -3.9 | 0.9 | .
O=C(Nc1ccc(-c2noc(-c3cccs3)n2)cc1)c1cccnc1 | -0.2 | 2.2 | 46.8* | 2.0 | -0.6 | -3.5 | 8.6
O=C(CSc1ccc(Cl)cc1)Nc1cccc(-c2nc3ncccc3o2)c1 | 30.2 | -2.3 | 52.1* | 0.0 | -1.3 | . | 33.0
CNC(=O)c1ccsc1NC(=O)CS(=O)(=O)c1ccc(F)cc1 | 1.8 | . | . | . | . | . | .
O=[N+]([O-])c1ccc(Cc2cncc(O)c2)cc1 | . | 22.9 | -0.6 | 2.0 | -6.0 | 3.2 | .
COc1ccc(/C=C2\N=C(c3ccccc3Cl)NC2=O)cc1 | 36.0 | 22.3 | . | . | 0.8 | -0.6 | .
Cc1cc([N+](=O)[O-])ccc1P(=O)(O)c1ccc([N+](=O)[O-])cc1C | 20.3 | 8.1 | . | . | -0.8 | . | .
Cc1ccc(C)c(S(=O)(=O)N2CCCCC2CCNC(=O)C(=O)NC2CCCC2)c1 (configuration not stated) | 5.6 | -4.3 | 1.2 | 2.0 | -7.2 | . | .
O=c1[nH]c(=O)n(Cc2ccco2)c2c1C(C(F)(F)F)(C(F)(F)F)N=C(CCC1CCCCC1)N2 | . | 21.9 | 45.6* | 1.0 | 4.5 | . | 21.5
CC(C)Cn1c(N)c(C(=O)CSc2cc(Cl)ccc2Cl)c(=O)n(C)c1=O | . | . | 47.7* | 1.0 | . | -17.2 | 47.1*
Nc1c(C(=O)Nc2ccc(S(=O)(=O)N3CCCC3)cc2)sc2nc3ccc(OC(F)(F)F)cc3cc12 | . | 1.4 | 87.2* | 0.0 | -4.2 | -21.1 | 21.8
CC1CCN(CCCNC(=O)c2ccc3c(=O)n(Cc4ccc(Cl)cc4)c(=S)[nH]c3c2)CC1 | 19.2 | -12.9 | 52.2* | 0.0 | 4.5 | 12.6 | 56.7*
Cc1cccc(C(=O)Oc2ccc(/C=N/NC(=O)c3ccc(O)cc3)cc2)c1 | 7.9 | 34.0 | 53.0* | 6.0 | 12.5 | -4.2 | 13.9
O=C(COC(=O)c1cc2c(s1)CCC2)Nc1ccc(F)cc1 | -10.6 | 5.7 | 1.5 | 36.0 | 3.7 | 17.1 | .
O=C(c1ccc(NS(=O)(=O)/C=C/c2ccccc2)cc1)N1CCCCC1 | 6.8 | 7.4 | 1.4 | 2.0 | 6.1 | . | .
COc1cc([N+](=O)[O-])ccc1NC(=O)Nc1nc2c(s1)CCCC2 | . | 34.6 | 42.6* | 1.0 | 2.5 | 22.4 | 17.7
COc1ccc(S(=O)(=O)N2CCCCCC2)cc1C(=O)N(C)Cc1ccc(Cl)cc1Cl | -1.7 | 16.4 | 3.6 | 0.0 | -0.9 | . | .
SMILES | H9c2 TAG inh | Arrestin-AP2 inh | NTR1 agonist | GRK2 inh | B2AR ag | Lipid droplet | NTR1 ag conf
CCOC(=O)c1c(C)n(C)c2ccc(OCC(O)Cn3nc(C)c(Br)c3C)cc12 (configuration not stated) | -10.2 | 16.8 | 40.9* | 0.0 | 12.5 | -6.1 | 11.1
Cn1cnc([N+](=O)[O-])c1Sc1nc(N)nc2c1ncn2C1OC(CO)C(O)C1O (configuration not stated) | -0.2 | 7.9 | . | . | 1.2 | . | .
Cc1cn(CC(=O)NCc2ccccc2)c(=O)[nH]c1=O | -14.1 | -13.5 | . | . | -12.3 | . | .
Cc1ccc(CN2CCC(c3cc(-c4ccc(Cl)cc4)n[nH]3)CC2)cc1 | . | -4.7 | 60.9* | 0.0 | -5.5 | -1.8 | 6.4
CCCOc1ccc(C(=O)c2ccccc2C(=O)OC2CCOC2=O)cc1OCCC (configuration not stated) | 8.7 | 1.0 | 44.5* | 1.0 | -2.3 | . | 46.5*
COC(=O)c1ccccc1NC(=O)CN1CCN(c2ccccn2)CC1 | -67.6 | -5.7 | 2.7 | 5.0 | -2.7 | -3.5 | .
CCOc1cc(/C=C2/C(=O)ON=C2C)ccc1OCc1ccccc1 | . | . | 47.9* | 4.0 | . | -13.7 | 53.8*
CC1(C)CC(=O)C=C(Nc2ccc([N+](=O)[O-])cc2)C1 | . | 2.7 | 0.2 | 0.0 | -3.1 | 1.1 | .
Oc1cccc(-c2nc3c4c(ncn3n2)-c2ccccc2CC42CCCC2)c1 | . | 2.1 | 43.5* | 0.0 | 9.1 | . | 33.9
O=C(NC1=NCCS1)c1ccc(Cl)c(S(=O)(=O)N2CCCC2)c1 | -4.1 | 44.9 | 0.5 | 4.0 | -8.9 | -2.0 | .
CC(Oc1c(Cl)cccc1Cl)C1=NCCN1 (configuration not stated) | . | . | -0.7 | 3.0 | . | . | .
NC(=S)N/N=C/c1ccccc1OCCSc1ccc(Cl)cc1 | . | 4.3 | 43.0* | 0.0 | 10.7 | 11.1 | 26.6
CC1(C)CC(=O)C(=Cc2cn(-c3ccccc3)nc2-c2ccccc2)C(=O)C1 | 0.9 | 9.4 | 71.1* | 4.0 | 7.4 | . | 65.4*
O=C(NC1CCCCCC1)c1c2c(nc3ccccc13)CCN(Cc1ccccc1)C2 | . | 2.8 | -0.9 | 0.0 | 4.5 | -5.1 | .
Cc1ccc(SCC(=O)OCC(=O)NCC2CCCCC2)cc1C | -1.3 | 12.8 | -0.6 | 0.0 | -0.1 | . | .
COc1ccc(-c2cc(C(F)(F)F)nc(S(C)(=O)=O)n2)cc1 | 1.9 | 30.2 | 17.4 | 3.0 | 35.1 | 4.9 | .
CC(=O)c1ccc(OC(C)C(=O)NC2CCCCC2C)cc1 (configuration not stated) | -9.8 | -5.0 | -1.6 | 0.0 | -10.3 | . | .
CCCCCCCCn1c2c(c(=N)c3ccccc31)CCC2 | . | 12.9 | 60.9* | . | 7.8 | -166.9 | 50.4*
CCc1ccc(S(=O)(=O)/N=C2\C=C(Nc3ccc(O)cc3)C(=O)c3ccccc32)cc1 | . | 28.5 | 44.9* | 1.0 | 45.3* | -3.1 | 20.6
COc1ccc(NC(=O)CCC(=O)N2CCOCC2)c([N+](=O)[O-])c1 | . | -8.1 | 0.3 | 1.0 | -1.5 | -6.0 | .
CN(C)S(=O)(=O)c1ccc(NC(=O)c2c(F)cccc2Cl)cc1 | 6.7 | -0.3 | 49.3* | 0.0 | 8.3 | . | -5.1
